Legend:
[1] = folding enthalpy; higher = less favourable; fluorescence melt of hairpins on a sequencing array, two-state fit; conditions: sodium 0.088 M
Outline: (§1)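 Folding enthalpy and melting temperature were estimated with bootstrapped two-state fits and combined across four replicates by inverse-variance weighting, with fitted temperatures raised by 9.35 °C to match UV melts. The data were Cy3 fluorescence of library hairpins, with annealed Cy3 and quencher oligos, on a sequenced MiSeq flow cell in 50 mM Na-HEPES pH 8.0, 25 mM NaCl, imaged in 2.5 °C steps up to 60 °C and normalised to pre-quench Cy3 and control constructs.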

[2] = melting temperature; fluorescence melt of hairpins on a sequencing array, two-state fit, raised by 9.35 °C to match UV melts; conditions: sodium 0.088 M
Outline: as §1

Row | Sequence | folding enthalpy [1] | Tm [2]
1 | GCGGCGCGAAAGCGAGGC ((..(((....)))..)) | -24.8 kcal/mol | 63.9 °C
2 | GCGGCGCGAAAGCGATGC ((..(((....)))..)) | -38.6 kcal/mol | 69.1 °C
3 | GCGGCGCGAAAGCGTTGC ((..(((....)))..)) | -21.2 kcal/mol | 66.5 °C
4 | GCGGCGCGAAAGCTCGGC ((.(.((....)).).)) | -17.4 kcal/mol | 44.4 °C
5 | GCGGCGGCCCGC ((((....)))) | -13.8 kcal/mol | 58.5 °C
6 | GCGGCTCCGAAAGGACGC (((..(((....)))))) | -41.2 kcal/mol | 54.7 °C
7 | GCGGCTTTCCGC ((((....)))) | -25 kcal/mol | 56.6 °C
8 | GCGGGACGCCGC ((((....)))) | -13.9 kcal/mol | 66.2 °C
9 | GCGGGACTCCGC ((((....)))) | -27.3 kcal/mol | 67.7 °C
10 | GCGGGAGGAAACTCCCAC (.(((((....))))).) | -13.7 kcal/mol | 48.7 °C
11 | GCGGGAGGAAACTCTCGC (((.(((....))).))) | -37.2 kcal/mol | 57.5 °C
12 | GCGGGAGGCCGC ((((....)))) | -18.4 kcal/mol | 57.8 °C
13 | GCGGGATCCCGC ((((....)))) | -41.9 kcal/mol | 59.3 °C
14 | GCGGGCAGCCGC ((((....)))) | -16.4 kcal/mol | 63.5 °C
15 | GCGGGCATCCGC ((((....)))) | -24.5 kcal/mol | 67 °C
16 | GCGGGCGAAAGCCTCGC ((((((....))).))) | -21.9 kcal/mol | 66.3 °C
17 | GCGGGCGGAAACACCCGC (((((.(....).))))) | -44.2 kcal/mol | 60.5 °C
18 | GCGGGCGGAAACGCCCAC (.(((((....))))).) | -8.92 kcal/mol | 57.2 °C
19 | GCGGGCTTCCGC ((((....)))) | -21.2 kcal/mol | 61 °C
20 | GCGGGGACCCGC ((((....)))) | -26.3 kcal/mol | 68.3 °C
21 | GCGGGGCGAAAGCCTAGC ((..(((....)))..)) | -19.2 kcal/mol | 64.2 °C
22 | GCGGGGCGAAAGCGGCGC (((..((....))..))) | -34.7 kcal/mol | 66.8 °C
23 | GCGGGGCGAAAGCTCAGC ((.(.((....)).).)) | -23.7 kcal/mol | 60.1 °C
24 | GCGGGGCGAAAGCTCGGC ((.(.((....)).).)) | -16.4 kcal/mol | 56.3 °C
25 | GCGGGGCGAAAGCTGCGC (((..((....))..))) | -27.2 kcal/mol | 65.6 °C

Row | Sequence | folding enthalpy [1] | Tm [2]
26 | GCGGGGTCGAAAGACCGC (((..(((....)))))) | -12.8 kcal/mol | 57.7 °C
27 | GCGGGTGCCCGC ((((....)))) | -30.3 kcal/mol | 57.4 °C
28 | GCGGGTGGAAACGCTCGC (((.(.(....).).))) | -24.6 kcal/mol | 52.1 °C
29 | GCGGGTGTCCGC ((((....)))) | -22.8 kcal/mol | 58.2 °C
30 | GCGGGTTCGAAAGAACGC (((..(((....)))))) | -12.3 kcal/mol | 45.5 °C
31 | GCGGTAACCGC ((((...)))) | -27.8 kcal/mol | 57.5 °C
32 | GCGGTAAGCCGC ((((....)))) | -23.3 kcal/mol | 57.7 °C
33 | GCGGTACGAAAGTATCGC (((.(((....))).))) | -56.1 kcal/mol | 64.7 °C
34 | GCGGTCACCGC ((((...)))) | -23.8 kcal/mol | 63 °C
35 | GCGGTCGAAAGACCACGC ((((((....)))..))) | -17 kcal/mol | 57 °C
36 | GCGGTCGAAAGACCTCGC ((((((....)))..))) | -14.8 kcal/mol | 50.2 °C
37 | GCGGTCGGAAACGACTGC ((.((((....)))).)) | -41.5 kcal/mol | 64.2 °C
38 | GCGGTCGGAAACGGTCGC (((..((....))..))) | -25.1 kcal/mol | 52.2 °C
39 | GCGGTGATCCGC ((((....)))) | -28.1 kcal/mol | 54.8 °C
40 | GCGGTGCGAAAGCATGGC ((..(((....)))..)) | -21.8 kcal/mol | 56.1 °C
41 | GCGGTGCGAAAGCATTGC ((..(((....)))..)) | -22.4 kcal/mol | 59.2 °C
42 | GCGGTGGGAAACTACCGC (((((.(....).))))) | -37.5 kcal/mol | 60.5 °C
43 | GCGGTTAACCGC ((((....)))) | -28.7 kcal/mol | 66.7 °C
44 | GCGGTTACCCGC ((((....)))) | -28.4 kcal/mol | 56.7 °C
45 | GCGGTTGGAAACAATCGC (((.(((....))).))) | -40.8 kcal/mol | 56.1 °C
46 | GCGGTTGGCCGC ((((....)))) | -25.3 kcal/mol | 64.8 °C
47 | GCGGTTTCCCGC ((((....)))) | -25 kcal/mol | 56.2 °C
48 | GCGTAAAGACGC ((((....)))) | -17.8 kcal/mol | 46.9 °C
49 | GCGTAACACGC ((((...)))) | -20.9 kcal/mol | 55.7 °C
50 | GCGTAACCACGC ((((....)))) | -23.3 kcal/mol | 54.8 °C

Row | Sequence | folding enthalpy [1] | Tm [2]
51 | GCGTAACTACGC ((((....)))) | -25.4 kcal/mol | 57.1 °C
52 | GCGTAAGACGC ((((...)))) | -21.3 kcal/mol | 53 °C
53 | GCGTAAGGAAACTTATGC ((.((((....)))).)) | -31.2 kcal/mol | 45.6 °C
54 | GCGTAAGGAAACTTGTGC ((..(((....)))..)) | -10.8 kcal/mol | 29.7 °C
55 | GCGTAATAACGC ((((....)))) | -21.1 kcal/mol | 51.6 °C
56 | GCGTAATACGC ((((...)))) | -18.7 kcal/mol | 51.9 °C
57 | GCGTAATGACGC ((((....)))) | -23.2 kcal/mol | 51.5 °C
58 | GCGTACCGAAAGGTTCGC (((.(((....))).))) | -50.5 kcal/mol | 63 °C
59 | GCGTACCTACGC ((((....)))) | -29.7 kcal/mol | 52.8 °C
60 | GCGTACGAAAGTAACGC ((((((....))).))) | -40.2 kcal/mol | 59.4 °C
61 | GCGTACGAAAGTACACGC ((((((....)))..))) | -19.1 kcal/mol | 52.6 °C
62 | GCGTACGAAAGTATCGC ((((((....))).))) | -39.6 kcal/mol | 53.4 °C
63 | GCGTACGGAAACGCACAC (.((.((....)).)).) | -12.6 kcal/mol | 38.1 °C
64 | GCGTACTTACGC ((((....)))) | -26.1 kcal/mol | 54.7 °C
65 | GCGTAGCCACGC ((((....)))) | -9.67 kcal/mol | 58.3 °C
66 | GCGTAGCGAAAGCTGTGC ((..(((....)))..)) | -10 kcal/mol | 46.1 °C
67 | GCGTAGGAAACTACGC ((((((....)))))) | -31.2 kcal/mol | 67.1 °C
68 | GCGTAGGACGC ((((...)))) | -17.2 kcal/mol | 55.2 °C
69 | GCGTAGGGAAACCCACAC (.((.((....)).)).) | -10.6 kcal/mol | 21.3 °C
70 | GCGTAGGGAAACTTACGC (((((.(....).))))) | -39.4 kcal/mol | 50.4 °C
71 | GCGTAGGGACGC ((((....)))) | -13 kcal/mol | 52 °C
72 | GCGTAGTAACGC ((((....)))) | -22 kcal/mol | 53 °C
73 | GCGTAGTTACGC ((((....)))) | -22.4 kcal/mol | 54.4 °C
74 | GCGTATAACGC ((((...)))) | -21 kcal/mol | 56.4 °C
75 | GCGTATACACGC ((((....)))) | -22.8 kcal/mol | 53.6 °C

Row | Sequence | folding enthalpy [1] | Tm [2]
76 | GCGTATATACGC ((((....)))) | -27.1 kcal/mol | 55 °C
77 | GCGTATCAACGC ((((....)))) | -25.6 kcal/mol | 53.9 °C
78 | GCGTATGAACGC ((((....)))) | -18.9 kcal/mol | 52 °C
79 | GCGTATGACGC ((((...)))) | -17.5 kcal/mol | 54 °C
80 | GCGTATGGAAACACACGC ((((.((....)).)))) | -29 kcal/mol | 46.3 °C
81 | GCGTATGGAAACGTATGC ((.((.(....).)).)) | -26.1 kcal/mol | 34.8 °C
82 | GCGTATTGACGC ((((....)))) | -13.1 kcal/mol | 52.9 °C
83 | GCGTCAAACGC ((((...)))) | -16.7 kcal/mol | 50.8 °C
84 | GCGTCAATACGC ((((....)))) | -22.8 kcal/mol | 51.4 °C
85 | GCGTCACAACGC ((((....)))) | -27.2 kcal/mol | 55.2 °C
86 | GCGTCACACGC ((((...)))) | -23.6 kcal/mol | 56.2 °C
87 | GCGTCACGAAAGTGTCGC (((.(((....))).))) | -42.4 kcal/mol | 63.4 °C
88 | GCGTCAGGAAACTGACAC (.(((((....))))).) | -13.1 kcal/mol | 43.3 °C
89 | GCGTCAGTACGC ((((....)))) | -20.1 kcal/mol | 51.1 °C
90 | GCGTCATACGC ((((...)))) | -20.1 kcal/mol | 62.7 °C
91 | GCGTCATGACGC ((((....)))) | -30.9 kcal/mol | 61.9 °C
92 | GCGTCCCCACGC ((((....)))) | -21 kcal/mol | 51.1 °C
93 | GCGTCCCGACGC ((((....)))) | -23.3 kcal/mol | 61 °C
94 | GCGTCCGAAAGGACCCGC ((((((....)))..))) | -11.4 kcal/mol | 44.4 °C
95 | GCGTCCGAAAGGACTCGC ((((((....)))..))) | -12.3 kcal/mol | 51 °C
96 | GCGTCCGCACGC ((((....)))) | -17.2 kcal/mol | 52.8 °C
97 | GCGTCCGTACGC ((((....)))) | -26.8 kcal/mol | 52.3 °C
98 | GCGTCGCCGAAAGGCCGC (((..(((....)))))) | -19.3 kcal/mol | 57.1 °C
99 | GCGTCGCGAAAGCCATGC ((.(.((....)).).)) | -16.2 kcal/mol | 41.5 °C

Reference: the array DNA melting data of Ke et al. (doi:10.1101/2024.01.08.574731)
